A selection: hits, their analogues and other compounds. The true share with any hit is near 2.2%.
NR2E3 ag-1 = NR2E3 (human) agonism; AID 2300; hit rate 0.12% among 320,000; GST-NR2E3/biotin-RetCOR TR-FRET, 1536-well; inhibition of corepressor binding, % at 4.78 µM; Q9Y5X4;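 active = percent inhibition above the cutoff of mean plus 3 SD of all tested compounds, set per screening campaign, cut at about 20% in these data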;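 note: 0% = DMSO wells and 100% = biotin wells as full block of FRET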
Target sequence (Q9Y5X4 whole entry, looked up): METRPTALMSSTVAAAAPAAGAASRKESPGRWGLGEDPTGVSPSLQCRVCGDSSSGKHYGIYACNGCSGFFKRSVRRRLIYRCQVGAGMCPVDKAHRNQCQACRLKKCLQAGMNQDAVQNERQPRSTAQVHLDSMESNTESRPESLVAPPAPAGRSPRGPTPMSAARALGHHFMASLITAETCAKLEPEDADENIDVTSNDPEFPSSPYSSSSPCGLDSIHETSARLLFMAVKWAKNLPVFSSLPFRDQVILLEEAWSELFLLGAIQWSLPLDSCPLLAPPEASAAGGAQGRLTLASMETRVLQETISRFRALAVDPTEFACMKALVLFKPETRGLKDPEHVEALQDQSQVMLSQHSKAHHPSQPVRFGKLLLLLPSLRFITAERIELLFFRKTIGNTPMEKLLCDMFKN
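Test system – NR2E3–RetCOR corepressor complex · Quantity – NR2E3 fusion 1.35 nM · Buffer or medium – Tris pH 7.5 · Incubation – Compound–protein incubation for 5 h at 4 °C · Technique – TR-FRET, Eu(K)-anti-GST donor, streptavidin-D2 acceptor, ex 340, em 617/671 nm · Evaluation – percent inhibition of 671/617 nm emission ratio versus biotin and DMSO controls · Plate – 1536-well format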
NR2E3 ag-2 = agonists of human NR2E3 nuclear receptor; AID 602229; CHO-S Gal4-NCOR/VP16-NR2E3 two-hybrid, luciferase; hit rate 0.35% among 360,000; Q9Y5X4; inhibition of corepressor binding, % at 3.98 µM;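 active = inhibition above the mean of all tested compounds plus 3 SD, cut at about 70% in these data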;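 note: 0% = DMSO with NR2E3 transfected cells and 100% = cells lacking NR2E3 construct; higher means lower luciferase signal from less NR2E3 corepressor binding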
V-ATPase pHluor = regulators of yeast V-ATPase proton transport. S. cerevisiae, pHLuorin cytosolic pH fluorescence. response, % at 10 µM. hit rate 0.37% among 350,000. AID 504577; in the data active = response mostly above about 7.3%, no sharp cut-off; inactive = mostly below about 5.4%; note: actives read high
Env fusion inh = inhibitors of HIV Env-mediated cell fusion; HeLa-JRFL Env/CEM21 cell fusion, luciferase; inhibition, % at 12.3 µM; hit rate 1.1% among 360,000;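 active = mean replicate inhibition score of at least 50 and every replicate individually at or above 50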;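 note: 0% = plate neutral controls and 100% = maraviroc near 300 nM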
GalR3 antagonist = human GalR3 antagonism; HEK293 GalR3-CNG cAMP membrane potential fluorescence; galR3 body fused to GalR1 C-terminus; inhibition, % at 3 µM; hit rate 0.44% among 360,000; AID 651719;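 active = inhibition above the screen-wide average plus 3 SD, cut at about 13% in these data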;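 note: forskolin and galanin both at EC90 stimulate the cells; cAMP rise reported by CNG channel membrane potential dye signal; 0% = forskolin plus galanin with DMSO and 100% = forskolin alone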
Target sequence (O60755 1-299 limits assumed): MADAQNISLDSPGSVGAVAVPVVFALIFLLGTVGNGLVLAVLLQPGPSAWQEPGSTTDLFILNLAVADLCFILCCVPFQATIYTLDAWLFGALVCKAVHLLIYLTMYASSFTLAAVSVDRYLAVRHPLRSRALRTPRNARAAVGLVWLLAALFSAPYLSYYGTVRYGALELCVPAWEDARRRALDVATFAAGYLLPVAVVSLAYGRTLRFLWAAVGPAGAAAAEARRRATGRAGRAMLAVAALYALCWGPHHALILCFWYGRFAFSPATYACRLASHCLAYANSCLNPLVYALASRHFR
GAA850 FXN act = activators of GAA850 frataxin (FXN) promoter; HEK293 lucGAA850 FXN promoter luciferase reporter, 24 h; percent of 10 µM SAHA response; activation, % at 6 µM; hit rate 0.56% among 360,000;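 active = activation above the average of all compounds screened plus 3 SD, cutoff fixed separately per campaign, cut at about 7.5% in these data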;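 note: 0% = DMSO wells and 100% = 10 µM SAHA wells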
NR2E3 ag confirm = confirmation of human NR2E3 agonists; shares compounds with NR2E3 ag-2; CHO-S mammalian two-hybrid NR2E3-NCOR, luciferase luminescence; hit rate 51% among 2,300; inhibition, % at 3.98 µM; AID 624378;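 active = average inhibition above a cutoff equal to the mean inhibition of all tested compounds plus one SD, cut at about 70% in these data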;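 note: 0% = DMSO in NR2E3 cells and 100% = DMSO in cells lacking NR2E3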
VP16 counter = counter-screen for NR2E3 agonists: GAL4-VP16 reporter inhibitors. hit rate 29% among 2,300. CHO-S GAL4-VP16 luciferase reporter, luminescence. inhibition, % at 3.98 µM. shares compounds with NR2E3 ag-2;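 active = mean inhibition above a cutoff equal to the average over all tested compounds plus one standard deviation, cut at about 70% in these data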;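 note: luciferase from a UAS reporter driven by GAL4-VP16 transactivation; 0% = DMSO with VP16-transfected cells and 100% = DMSO with cells lacking VP16; higher means less reporter light so more repression of VP16 activity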
The depositor's hits bear a star; i = inactive; nt = not tested or not shown; [ ] = dose if it differs, or a comment.

SMILES	NR2E3 ag-1	NR2E3 ag-2	V-ATPase pHluor	Env fusion inh	GalR3 antagonist	GAA850 FXN act	NR2E3 ag confirm	VP16 counter
COc1ccc(NS(=O)(=O)c2ccc3oc(SC)nc3c2)cc1	0	74*	1	13	-11	-2	53	56
CO[C@@H]1CN(C)C(=O)c2ccc(NC(=O)c3ccccn3)cc2OC[C@@H](C)N(Cc2ccccn2)C[C@H]1C	nt	nt	nt	-13[16.7 µM]	nt	nt	nt	nt
Cc1cccc2sc(N3CCN(C(=O)C4COc5ccccc5O4)CC3)nc12 (stereo not given)	4	-12	5	1	-2	0	nt	nt
CN(C)S(=O)(=O)c1ccc(C(=O)Nc2cc(S(=O)(=O)Nc3ccccc3Cl)ccc2N2CCCCC2)cc1	0	48	2	20	1	1	85*	63
COc1ccc(C(=O)OCc2nnc(-c3ccccc3)o2)cc1S(=O)(=O)N1CCOCC1	2	7	-3	-13	0	0	nt	nt
c1ccc(-c2nc(N3CCCCCC3)c3ccccc3n2)nc1	-1	109*	-2	nt	-5	-3	100*	73*
C[C@H]1CN([C@@H](C)CO)S(=O)(=O)c2ccc(C#CCC3CCCC3)cc2O[C@@H]1CN(C)Cc1ccc(C(=O)O)cc1	nt	nt	nt	24[16.7 µM]	nt	nt	nt	nt
CC(C)NC(=O)NCC[C@H]1CC[C@@H](NC(=O)CN(C)C)[C@@H](CO)O1	nt	nt	nt	0[16.7 µM]	nt	nt	nt	nt
C[C@H](CO)N1C[C@H](C)[C@@H](CN(C)C(=O)Nc2cccc3ccccc23)Oc2ccc(NS(=O)(=O)c3cn(C)cn3)cc2CC1=O	nt	nt	nt	47[16.7 µM]	nt	nt	nt	nt
CCCCC[C@@H]1C=C(C(=O)O)[C@H](c2ccc(Cl)c(Cl)c2)N1S(=O)(=O)c1ccc(C)cc1	nt	81*	1	-47	-7	-1	71*	24
Fc1ccc(Nc2nc(NCc3ccccc3)nc3ccsc23)cc1	nt	55	nt	12	-7	0	59	41
Cc1ccc(C(=O)N2CCN3C(=O)c4ccccc4C23c2ccc(Cl)cc2)cc1 (stereo not given)	2	74*	1	nt	-7	-8	44	15
CCn1c(-c2ccccc2)c(C(=O)CCl)c2ccccc21	-5	20	3	41	-2	-1	nt	nt
Cc1ccc(OCc2ccc(C(=O)NN)o2)c([N+](=O)[O-])c1	1	-54	2	-25	-4	3	nt	nt
OC[C@@H]1CN(Cc2ccc(-c3ccccc3)cc2)C[C@H](n2cnc3c(NCc4ccco4)ncnc32)O1	nt	70	nt	43	-5	-6	75*	39
O=C(C[C@H]1CC[C@H]2[C@@H](COC[C@@H](O)CN2Cc2cccc(Cl)c2)O1)NCC1CCCCC1	nt	nt	nt	24[16.7 µM]	nt	nt	nt	nt
COCC(=O)N1C[C@H](C)[C@@H](OC)CN(C)C(=O)c2ccc(NC(=O)Nc3ccccc3)cc2OC[C@H]1C	nt	nt	nt	8[16.7 µM]	nt	nt	nt	nt
CN(Cc1cccc2cnccc12)C(=O)c1cc(COc2ccc(F)cc2F)on1	nt	72*	-2	21	-3	0	54	55
COC(=O)c1ccccc1NC(=O)CN1CCOCC1	-4	-8	1	-92	-2	0	nt	nt
Cc1cccc(C)c1N1CCN(C(c2cc3ccccc3o2)c2nnnn2C(C)(C)C)CC1 (stereo not given)	nt	75*	nt	nt	nt	nt	84*	67
Cn1c2ccccc2c(=O)c2ccc(C#CC3(O)CCCCC3)cc21	-3	56	4	-35	-7	-10	17	-81
O=C(NCC(=O)N(c1ccc(F)cc1)C(C(=O)NC1CCCC1)c1cccnc1)c1cccs1 (stereo not given)	1	-11	0	9	-1	0	nt	nt
Cc1noc(C)c1S(=O)(=O)Nc1ccc2c(c1)C(=O)N([C@@H](C)CO)C[C@@H](C)[C@@H](CN(C)C(=O)C1CCCCC1)OCCCC[C@@H](C)O2	nt	nt	nt	3[16.7 µM]	nt	nt	nt	nt
C[C@@H]1CN([C@@H](C)CO)S(=O)(=O)c2ccc(Br)cc2O[C@@H]1CN(C)Cc1ccc(C(=O)O)cc1	nt	nt	nt	-3[16.7 µM]	nt	nt	nt	nt
COc1ccc(C(=O)/C=C/c2ccccc2)c(OC)c1	3	-71	-1	nt	-4	0	nt	nt
SMILES	NR2E3 ag-1	NR2E3 ag-2	V-ATPase pHluor	Env fusion inh	GalR3 antagonist	GAA850 FXN act	NR2E3 ag confirm	VP16 counter
CC(C)(C)C(=O)Nc1cc2nn(-c3ccccc3)nc2cc1Cl	nt	92*	-4	i	-2	-15	75*	55
Cc1c(N=c2c(=O)c3ccccc3c2=O)c(=O)n(-c2ccccc2)n1C	-5	nt	nt	nt	nt	nt	nt	nt
Cc1cc(/C=N/n2cnnc2)c(C)n1-c1ccc(OCc2ccc(Cl)cc2Cl)cc1	2	111*	0	nt	nt	-13	98*	89*
C[C@@H]1CCCCO[C@H](CN(C)Cc2ccc(C(=O)O)cc2)[C@@H](C)CN([C@H](C)CO)C(=O)c2cc(NS(=O)(=O)c3ccccc3)ccc2O1	nt	nt	nt	3[16.7 µM]	nt	nt	nt	nt
N#C/C(=N\Nc1cccc(C(F)(F)F)c1)C(=O)c1csc(-c2cccnc2)n1	-1	77*	1	6	3	0	94*	77*
CCCN1C[C@@H](C)[C@H](OC)CN(C)C(=O)c2cc(NC(=O)c3ccc(F)cc3)ccc2OC[C@H]1C	nt	nt	nt	-9[16.7 µM]	nt	nt	nt	nt
C[C@H]1CN([C@@H](C)CO)S(=O)(=O)c2ccc(C#CCN(C)C)cc2O[C@H]1CN(C)C(=O)CC1CC1	nt	nt	nt	-9[16.7 µM]	nt	nt	nt	nt
Brc1ccc(-c2nnc3c4ccccc4nc(N4CCOCC4)n23)cc1	0	80*	1	-32	-4	3	15	-21
N=C1SC(c2ccccc2)C(=O)N1c1ncc(Cc2ccccc2Cl)s1 (stereo not given)	-1	58	-2	17	4	1	59	20
C[C@@H]1CN([C@@H](C)CO)C(=O)c2cc(NC(=O)C3CCCCC3)ccc2O[C@@H](C)CCCCO[C@H]1CN(C)S(=O)(=O)c1ccc(F)cc1	nt	nt	nt	-1[16.7 µM]	nt	nt	nt	nt
O=C(Nc1cc(C(F)(F)F)ccc1N1CCOCC1)c1ccco1	0	103*	4	nt	-7	1	-1	2
Cc1cc(C(=O)Nc2ccc3c(c2)C(=O)N(C)[C@H]2CC[C@@H](CC(=O)NC4CCCC4)O[C@@H]2CO3)no1	nt	nt	nt	0[16.7 µM]	nt	nt	nt	nt
COC(=O)CSc1[nH]c2ccc(Br)cc2c1[N+](=O)[O-]	3	-19	1	-110	-6	1	nt	nt
Cc1ccc(C)c(OCCn2cc(C(=O)O)c3ccccc32)c1	-1	-26	-2	11	-9	0	nt	nt
